Data as given in ChEMBL document CHEMBL1131504, “(Z)- and (E)-2-((hydroxymethyl)cyclopropylidene)methyladenine and -guanine. New nucleoside analogues with a broad-spectrum antiviral activity” (J Med Chem, 1998).

Assays:
CEM-SS = experiment: Cytotoxicity on CEM-SS cells; format: functional, cell-based; details: Homo sapiens
Method in brief: (§1)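 Visual cytotoxicity: microscopic inspection of stationary uninfected CEM or CEM-SS cells from suspension cultures.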

CCRF-CEM [1] = experiment: Inhibitory concentration against mitochondrial DNA synthesis CEM cells; format: functional, cell-based; details: Homo sapiens
Method in brief: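 CEM cells (2 × 10^5/mL) in RPMI 1640 + 10% dialyzed FBS with compound, re-split with fresh drug on days 4 and 6. On day 8, 1 × 10^5 cells lysed with RNase A and proteinase K, slot-blotted, probed with a mitochondrial DNA-specific probe.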

CCRF-CEM [2] = experiment: Cytotoxicity was measured on CEM cells infected with Herpes Simplex virus […]; format: functional, cell-based; details: Homo sapiens
Daudi [3] = experiment: Cytotoxicity on Daudi cells at time of […] in cells not effected by the virus.; format: functional, cell-based; details: Homo sapiens
Daudi [4] = experiment: Inhibitory concentration against epstein-barr virus (EBV) infected daudi cells was determined; format: functional, cell-based; details: Homo sapiens
Method in brief: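 Daudi cells infected with P3HR-1 EBV at 0.1–0.2 moi for 45 min at 37 °C, washed, then incubated 48 h with serially diluted drug in RPMI-1640. Acetone-fixed cells stained with anti-VCA monoclonal antibody and FITC anti-mouse IgG, Evans Blue counterstain; 500 cells counted, VCA-positive fraction used for IC50.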

Human alphaherpesvirus 1 = experiment: Inhibitory concentration against herpes simplex virus type 1 (HSV-1) was determined by enzyme-linked immunosorbent assay (ELISA); format: functional, organism-based
[5] = Cytotoxicity on H-1 cells at time of HCMV plaque enumeration in cells not effected by the virus.; format: functional, cell-based; details: Homo sapiens
HFF [6] = experiment: Cytotoxicity on stationary HFF cells at time of HCMV plaque enumeration in cells not effected by the virus.; format: functional, cell-based; details: Homo sapiens
Method in brief: (§2)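 Visual cytotoxicity scored microscopically on stationary HFF or MEF cells not affected by virus, at the time of HCMV or MCMV plaque enumeration.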

HFF [7] = experiment: IC50 value was evaluated by measuring the %inhibition of Human Herpes Virus 6(HHV-6) infected […] cells using ELISA assay; format: functional, cell-based
HFF [8] = experiment: IC50 value was evaluated by measuring the %inhibition of Varicella Zoster virus(VZV) infected HFF cells using plaque reduction assay.; format: functional, cell-based; details: Homo sapiens
Method in brief: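 HFF cells plated 2 days earlier and infected with VZV (20–30 plaques/well) for 1 h. Six 1:5 drug dilutions in MEM + 2% FBS, no antibody overlay, duplicate wells; extra medium on day 5, 10 days total at 37 °C. Neutral red stain, plaques counted; IC50 from regression.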

HFF [9] = experiment: Inhibitory concentration against herpes simplex virus type 1 (HSV-1) infected HFF cells was determined by cytopathic effect inhibition assay; format: functional, cell-based; details: Homo sapiens
Method in brief: (§3)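 HFF cells (low passage) seeded 24 h before in MEM + 10% FBS; drug in MEM + 2% FBS, serial 1:5 dilutions in triplicate, 1 h pre-incubation, then HSV-1 or HSV-2 at 1000 pfu/well. Incubated 3 days at 37 °C, crystal violet/ethanol/formaldehyde stain, absorbance at 630 nm; IC50 by linear regression of % inhibition vs log concentration.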

HFF [10] = experiment: Inhibitory concentration against human cytomegalovirus replication in HFF cells was determined by cytopathic effect inhibition assay; format: functional, cell-based
Method in brief: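 HFF cells seeded 24 h before; serial 1:5 drug dilutions in MEM + 2% FBS in triplicate, 1 h, then 2500 pfu/well CMV. Incubated 14 days at 37 °C with 50 μL MEM added on day 7; crystal violet stain, read at 630 nm. IC50 from regression.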

HFF [11] = experiment: Inhibitory concentration against human cytomegalovirus replication in HFF cells was determined by plaque reduction assay; format: functional, cell-based
Method in brief: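 HFF cells infected with HCMV Towne (~100 pfu/cm2). After adsorption, drug added to duplicate wells at four to eight concentrations; 8–10 days at 37 °C, crystal violet stain, microscopic plaques counted. % plaque reduction vs no-drug control; IC50 by linear regression vs log concentration.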

HFF [12] = experiment: Compound was tested against HFF cells infected with herpes simplex virus type 2 (HSV-2) by cytopathic effect inhibition assay; format: functional, cell-based; details: Homo sapiens; method in brief: as §3
HepG2 = experiment: Inhibitory concentration against hepatitis B virus infected 2.2.15 cells; format: functional, cell-based; details: Homo sapiens
Method in brief: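 HBV-producing 2.2.15 cells in MEM + 10% FBS; compounds added on days 6 and 9, 6 days of exposure. Virions in the medium precipitated with PEG/NaCl, DNA extracted, run on 0.8% agarose, Southern blotted with 32P HBV probe, quantified by densitometry.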

KB = experiment: Cytotoxicity was evaluated by measuring the inhibition of KB cell growth.; format: functional, cell-based; details: Homo sapiens
Method in brief: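 KB cells at 3000–5000/well, overnight at 37 °C, compound added in triplicate at eight concentrations. Growth over 48 h (two population doublings), then ethanol fixation, 0.1% crystal violet stain, eluted dye read at 570 nm; quadruplicate assays. IC50 by linear regression of % inhibition vs log concentration.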

Vero [13] = experiment: Compound was tested against vero cells infected with herpes simplex virus type 2 (HSV-2); format: functional, cell-based; details: Chlorocebus sabaeus
Method in brief: (§4)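 Confluent Vero monolayers (RPMI + 5% FBS + 0.1% methylcellulose) infected 1 h with HSV-1 KOS or HSV-2 333 at 20 or 100 pfu/well. Drug overlay in RPMI + 2% dialyzed FBS + 0.1% methylcellulose, 48–72 h at 37 °C, 5% CO2. Crystal violet stain, plaques counted; IC50 by linear regression of % inhibition vs log concentration.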

Vero [14] = experiment: Inhibitory concentration against herpes simplex virus type 1 (HSV-1) infected vero cells was determined; format: functional, cell-based; details: Chlorocebus sabaeus; method in brief: as §4
[15] = Inhibitory concentration against epstein-barr virus (EBV) infected H-1 cells was determined; format: functional, cell-based; details: Homo sapiens
Method in brief: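 H-1 cells (high-yield EBV producer from P3HR-1) kept in log growth, seeded at 2 × 10^5/well with drug in RPMI 1640 + 10% dialyzed FBS for 5 days at 37 °C. Lysates treated with RNase A and proteinase K, slot-blotted, probed with 32P EBV EcoRI C fragment; normalized to Alu DNA vs untreated cells by densitometry.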

HFF [16] = experiment: Inhibitory concentration against human cytomegalovirus replication in HFF cells was determined by yield reduction assay; format: functional
Method in brief: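 HFF cells (12 500/well) infected with HCMV at moi 0.5–1 and exposed to compound in duplicate at 100 to 0.14 μM for 4 days at 37 °C. After freeze–thaw, supernatants serially diluted onto fresh HFF monolayers and plaques titered; IC90 reported.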

CCRF-CEM [17] = experiment: Cytotoxicity on CEM cells; format: functional, cell-based; details: Homo sapiens; method in brief: as §1
MEF [18] = experiment: Inhibitory concentration against murine cytomegalovirus replication in MEF cells was determined by plaque reduction assay; format: functional, cell-based; details: Mus musculus
Method in brief: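 MEF cells plated 2 days earlier and infected with MCMV (20–30 plaques/well) for 1 h. Six 1:5 drug dilutions in MEM + 2% FBS, duplicate wells, 7 days at 37 °C, 1.5% neutral red stain, plaques counted; IC50 by linear regression vs log concentration.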

MEF [19] = experiment: Cytotoxicity on stationary MEF cells at time of MCMV plaque enumeration in cells not effected by the virus.; format: functional, cell-based; details: Mus musculus; method in brief: as §2

SMILES | IC50 (CEM-SS) | IC50 (CCRF-CEM [1]) | IC50 (CCRF-CEM [2]) | IC50 (Daudi [3]) | IC50 (Daudi [4]) | IC50 (Human alphaherpesvirus 1) | IC50 [5] | IC50 (HFF [6]) | IC50 (HFF [7]) | IC50 (HFF [8]) | IC50 (HFF [9]) | IC50 (HFF [10]) | IC50 (HFF [11]) | IC50 (HFF [12]) | IC50 (HepG2) | IC50 (KB) | IC50 (Vero [13]) | IC50 (Vero [14]) | IC50 [15] | IC90 (HFF [16]) | other results
Nc1nc(O)c2ncn(/C=C3\CC3CO)c2n1 (stereo not drawn) | > 100 µM | > 100 µM | > 100 µM | > 206 µM | > 206 µM | 100 µM | > 50 µM | > 100 µM | > 100 µM | 263 µM | > 413 µM | > 413 µM | > 100 µM | > 413 µM | > 10 µM | > 100 µM | > 100 µM | > 100 µM | > 50 µM | – | –
Nc1ncnc2c1ncn2/C=C1\CC1CO (stereo not drawn) | > 100 µM | > 50 µM | > 100 µM | > 230 µM | 71.4 µM | > 100 µM | > 50 µM | > 100 µM | > 100 µM | 90.2 µM | 36 µM | 395 µM | > 100 µM | 395 µM | > 10 µM | > 100 µM | > 100 µM | > 100 µM | 3 µM | > 100 µM | –
Nc1ccn([C@H]2CC[C@@H](CO)O2)c(=O)n1 [ZALCITABINE] | – | 0.07 µM | – | – | – | – | – | – | – | – | – | – | – | – | 1.4 µM | – | – | – | – | – | IC50 (CCRF-CEM [17]): 10 µM
Nc1nc(O)c2ncn(/C=C3/CC3CO)c2n1 (stereo not drawn) [SYNGUANOL] | > 100 µM | > 100 µM | > 100 µM | > 214 µM | 5.6 µM | 100 µM | > 50 µM | > 100 µM | 42.5 µM | 61.3 µM | 61.7 µM | 0.04 µM | 2.1 µM | > 413 µM | 10 µM | > 100 µM | > 100 µM | 85 µM | 0.3 µM | 1.8 µM | IC50 (MEF [18]): 0.3 µM; IC50 (MEF [19]): > 429 µM
Nc1ncnc2c1ncn2/C=C1/CC1CO (stereo not drawn) | > 100 µM | > 50 µM | > 100 µM | 368 µM | 3.2 µM | 33 µM | > 50 µM | > 100 µM | 14 µM | 2.5 µM | < 0.14 µM | 1 µM | 2.1 µM | 10.6 µM | 2 µM | 78 µM | 59 µM | 28 µM | 0.2 µM | 1.1 µM | IC50 (MEF [18]): 2.1 µM; IC50 (MEF [19]): > 92 µM
Nc1nc2c(ncn2COC(CO)CO)c(=O)[nH]1 [GANCICLOVIR] | – | – | – | – | – | – | – | – | – | – | – | 2.6 µM | 7.4 µM | – | – | – | – | – | – | 1.6 µM | IC50 (MEF [18]): 3.4 µM
Nc1nc(Cl)c2c(ncn2/C=C2/CC2CO)n1 (stereo not drawn) | > 100 µM | > 50 µM | 80 µM | > 199 µM | 1.2 µM | 31 µM | > 50 µM | > 100 µM | 50 µM | > 518 µM | > 79.5 µM | 5.6 µM | 5 µM | > 79.5 µM | > 10 µM | > 100 µM | 55 µM | 52 µM | 0.7 µM | 0.8 µM | IC50 (MEF [18]): 0.3 µM; IC50 (MEF [19]): 270 µM
Nc1nc(Cl)c2ncn(/C=C3\CC3CO)c2n1 (stereo not drawn) | > 100 µM | – | 60 µM | > 199 µM | 143 µM | > 100 µM | < 50 µM | – | – | – | > 79.5 µM | > 79.5 µM | > 100 µM | > 79.5 µM | > 10 µM | > 100 µM | > 100 µM | 95 µM | > 10 µM | 11 µM | –
